Results reported in ChEMBL document CHEMBL1926556, “Synthesis and biological activities of 2-[(heteroaryl)methyl]imidazolines” (Bioorg Med Chem, 2012).
Calls of active or inactive are those of the source. The calls are words filed in the database; no cut-off is given here.

Assays:
[1] = molecular target: T1, Adrenergic receptor alpha-1 (Rattus norvegicus, UniProt P15823+P23944+P43140); assay: Displacement of [3H]prazosin from adrenoceptor alpha1 in Sprague-Dawley rat brain after 45 mins by scintillation counting
T1 sequence (P15823 whole entry): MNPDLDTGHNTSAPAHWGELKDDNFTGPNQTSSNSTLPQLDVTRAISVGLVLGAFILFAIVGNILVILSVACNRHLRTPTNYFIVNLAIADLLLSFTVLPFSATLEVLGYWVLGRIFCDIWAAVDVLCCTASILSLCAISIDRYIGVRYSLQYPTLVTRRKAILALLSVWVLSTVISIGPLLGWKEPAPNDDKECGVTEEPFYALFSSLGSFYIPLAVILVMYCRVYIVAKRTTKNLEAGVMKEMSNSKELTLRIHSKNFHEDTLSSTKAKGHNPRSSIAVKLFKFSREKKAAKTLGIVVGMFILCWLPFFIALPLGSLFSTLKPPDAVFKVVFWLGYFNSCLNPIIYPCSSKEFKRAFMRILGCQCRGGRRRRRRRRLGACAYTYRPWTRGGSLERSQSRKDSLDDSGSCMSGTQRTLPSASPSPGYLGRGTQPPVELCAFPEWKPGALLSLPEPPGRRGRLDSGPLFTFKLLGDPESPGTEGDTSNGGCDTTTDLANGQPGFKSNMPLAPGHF
T1 sequence (P23944 whole entry): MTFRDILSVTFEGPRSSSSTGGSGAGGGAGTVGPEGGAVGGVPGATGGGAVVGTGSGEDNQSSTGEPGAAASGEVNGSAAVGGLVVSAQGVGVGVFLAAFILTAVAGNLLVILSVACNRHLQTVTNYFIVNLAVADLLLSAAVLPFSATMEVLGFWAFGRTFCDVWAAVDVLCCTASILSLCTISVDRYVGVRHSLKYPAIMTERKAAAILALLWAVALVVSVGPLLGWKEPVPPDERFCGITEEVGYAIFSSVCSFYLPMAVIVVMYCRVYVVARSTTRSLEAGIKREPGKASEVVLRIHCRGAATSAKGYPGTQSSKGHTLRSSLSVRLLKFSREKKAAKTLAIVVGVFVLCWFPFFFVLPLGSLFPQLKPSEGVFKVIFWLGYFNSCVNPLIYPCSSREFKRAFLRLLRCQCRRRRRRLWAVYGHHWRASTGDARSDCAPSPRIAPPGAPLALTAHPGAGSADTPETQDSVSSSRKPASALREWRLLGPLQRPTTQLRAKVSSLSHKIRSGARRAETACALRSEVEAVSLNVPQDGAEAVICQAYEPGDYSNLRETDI
T1 sequence (P43140 whole entry): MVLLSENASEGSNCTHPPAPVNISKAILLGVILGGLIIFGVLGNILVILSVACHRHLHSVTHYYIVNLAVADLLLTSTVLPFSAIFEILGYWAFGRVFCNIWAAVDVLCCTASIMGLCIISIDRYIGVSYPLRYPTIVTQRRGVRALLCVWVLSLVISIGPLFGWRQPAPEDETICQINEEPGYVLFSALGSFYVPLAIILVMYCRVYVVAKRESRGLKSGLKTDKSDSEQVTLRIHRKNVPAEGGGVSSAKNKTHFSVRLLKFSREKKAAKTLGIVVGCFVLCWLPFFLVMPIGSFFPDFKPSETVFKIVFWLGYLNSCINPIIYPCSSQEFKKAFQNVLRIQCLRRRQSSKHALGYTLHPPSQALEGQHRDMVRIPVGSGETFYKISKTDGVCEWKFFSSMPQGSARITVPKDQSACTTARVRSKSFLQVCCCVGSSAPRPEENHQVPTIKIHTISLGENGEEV
Procedure, shortened: (§1)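 Crude P2 membranes from male Sprague–Dawley rat brain (250–280 g), 0.2–0.3 mg protein. Radioligand 1 nM: [3H]2BFI for I2, [3H]prazosin for α1, [3H]RX821002 for α2. Non-specific binding defined by 10 µM BU224 (I2), 10 µM phenylephrine (α1) or 10 µM rauwolscine (α2). 11 concentrations from 0.01 nM to 100 µM, triplicate, 45 min at RT. Filtration and scintillation counting; Ki by Cheng–Prusoff.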

[2] = molecular target: Nischarin (Rattus norvegicus, UniProt Q4G017); assay: Displacement of [3H]clonidine from imidazoline I1 receptor in Sprague-Dawley rat kidney membranes after 45 mins by scintillation counting; type: cell membranes, Membrane
Nischarin, sequence (Q4G017 whole entry): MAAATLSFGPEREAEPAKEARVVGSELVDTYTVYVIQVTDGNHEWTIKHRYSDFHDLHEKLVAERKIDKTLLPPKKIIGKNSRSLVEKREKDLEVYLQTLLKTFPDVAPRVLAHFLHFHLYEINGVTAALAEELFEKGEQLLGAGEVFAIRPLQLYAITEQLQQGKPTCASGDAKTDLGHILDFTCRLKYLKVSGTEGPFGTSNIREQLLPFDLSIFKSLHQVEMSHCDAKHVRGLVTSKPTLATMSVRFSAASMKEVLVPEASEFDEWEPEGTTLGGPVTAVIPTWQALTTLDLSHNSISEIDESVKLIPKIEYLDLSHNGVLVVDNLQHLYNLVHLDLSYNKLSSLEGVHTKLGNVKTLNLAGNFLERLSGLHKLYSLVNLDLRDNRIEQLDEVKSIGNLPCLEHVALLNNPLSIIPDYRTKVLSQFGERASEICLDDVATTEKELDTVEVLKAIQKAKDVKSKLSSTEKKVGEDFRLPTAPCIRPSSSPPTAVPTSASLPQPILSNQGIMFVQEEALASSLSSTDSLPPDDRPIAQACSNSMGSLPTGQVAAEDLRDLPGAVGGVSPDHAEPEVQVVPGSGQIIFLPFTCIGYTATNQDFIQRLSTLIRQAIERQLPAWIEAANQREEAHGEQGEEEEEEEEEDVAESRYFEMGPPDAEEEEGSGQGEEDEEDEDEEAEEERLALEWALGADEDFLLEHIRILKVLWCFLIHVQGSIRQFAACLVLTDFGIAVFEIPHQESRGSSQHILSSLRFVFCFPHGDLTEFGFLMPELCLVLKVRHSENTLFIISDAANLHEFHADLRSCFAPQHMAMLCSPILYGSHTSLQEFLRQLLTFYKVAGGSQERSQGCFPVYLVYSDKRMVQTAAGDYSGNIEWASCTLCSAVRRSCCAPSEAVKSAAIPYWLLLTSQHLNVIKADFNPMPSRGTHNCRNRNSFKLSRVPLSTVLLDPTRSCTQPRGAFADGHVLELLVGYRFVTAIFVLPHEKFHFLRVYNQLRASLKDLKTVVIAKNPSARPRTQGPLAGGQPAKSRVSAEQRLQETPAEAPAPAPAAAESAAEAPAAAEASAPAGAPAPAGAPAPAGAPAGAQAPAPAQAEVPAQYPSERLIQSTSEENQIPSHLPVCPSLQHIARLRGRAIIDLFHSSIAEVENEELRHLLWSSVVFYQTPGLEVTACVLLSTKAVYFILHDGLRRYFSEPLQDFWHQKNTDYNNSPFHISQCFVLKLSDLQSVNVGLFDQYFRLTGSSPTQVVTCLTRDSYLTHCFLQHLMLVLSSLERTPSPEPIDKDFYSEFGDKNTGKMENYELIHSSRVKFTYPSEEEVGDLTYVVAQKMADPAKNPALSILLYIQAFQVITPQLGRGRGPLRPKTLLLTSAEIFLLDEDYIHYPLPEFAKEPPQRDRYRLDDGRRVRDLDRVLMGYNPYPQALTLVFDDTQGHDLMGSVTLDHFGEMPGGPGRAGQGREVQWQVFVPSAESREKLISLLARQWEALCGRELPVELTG
Procedure, shortened: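 Crude P2 membranes from male Sprague–Dawley rat kidney, 0.2–0.5 mg protein. […] Specific binding defined by 10 µM rilmenidine. 11 concentrations from 0.01 to 100 µM, 50 mM Tris-HCl pH 7.4, 45 min at RT. Filtration and scintillation counting; IC50.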

[3] = molecular target: T2, Adrenergic receptor alpha-2 (Rattus norvegicus, UniProt P22086+P19328+P22909); assay: Displacement of […] from adrenoceptor alpha2 in Sprague-Dawley rat brain membranes after 45 mins by scintillation counting; type: cell membranes, Membrane; procedure, shortened: as §1
T2 sequence (P22086 whole entry): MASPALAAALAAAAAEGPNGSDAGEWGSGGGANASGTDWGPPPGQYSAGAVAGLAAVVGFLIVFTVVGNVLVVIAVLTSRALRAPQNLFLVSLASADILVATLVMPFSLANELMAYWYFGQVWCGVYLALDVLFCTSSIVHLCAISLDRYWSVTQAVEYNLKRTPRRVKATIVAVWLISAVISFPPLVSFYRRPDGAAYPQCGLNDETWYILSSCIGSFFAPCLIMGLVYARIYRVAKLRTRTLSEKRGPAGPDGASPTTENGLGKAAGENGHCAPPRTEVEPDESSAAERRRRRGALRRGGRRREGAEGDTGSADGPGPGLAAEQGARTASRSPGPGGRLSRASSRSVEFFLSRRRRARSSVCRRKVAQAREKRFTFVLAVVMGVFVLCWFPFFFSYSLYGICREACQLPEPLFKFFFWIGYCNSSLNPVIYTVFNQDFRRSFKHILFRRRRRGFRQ
T2 sequence (P19328 whole entry): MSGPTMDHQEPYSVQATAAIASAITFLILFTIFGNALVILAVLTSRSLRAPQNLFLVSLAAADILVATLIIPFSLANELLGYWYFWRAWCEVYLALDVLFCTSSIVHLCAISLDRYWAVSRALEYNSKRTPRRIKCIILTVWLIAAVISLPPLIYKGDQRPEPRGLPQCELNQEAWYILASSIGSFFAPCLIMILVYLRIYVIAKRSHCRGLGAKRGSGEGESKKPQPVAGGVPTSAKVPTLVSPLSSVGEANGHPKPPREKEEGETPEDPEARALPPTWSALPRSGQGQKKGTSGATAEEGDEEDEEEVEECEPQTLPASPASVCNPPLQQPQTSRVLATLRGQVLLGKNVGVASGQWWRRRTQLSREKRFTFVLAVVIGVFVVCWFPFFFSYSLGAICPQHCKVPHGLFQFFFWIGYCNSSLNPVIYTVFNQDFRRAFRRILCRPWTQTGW
T2 sequence (P22909 whole entry): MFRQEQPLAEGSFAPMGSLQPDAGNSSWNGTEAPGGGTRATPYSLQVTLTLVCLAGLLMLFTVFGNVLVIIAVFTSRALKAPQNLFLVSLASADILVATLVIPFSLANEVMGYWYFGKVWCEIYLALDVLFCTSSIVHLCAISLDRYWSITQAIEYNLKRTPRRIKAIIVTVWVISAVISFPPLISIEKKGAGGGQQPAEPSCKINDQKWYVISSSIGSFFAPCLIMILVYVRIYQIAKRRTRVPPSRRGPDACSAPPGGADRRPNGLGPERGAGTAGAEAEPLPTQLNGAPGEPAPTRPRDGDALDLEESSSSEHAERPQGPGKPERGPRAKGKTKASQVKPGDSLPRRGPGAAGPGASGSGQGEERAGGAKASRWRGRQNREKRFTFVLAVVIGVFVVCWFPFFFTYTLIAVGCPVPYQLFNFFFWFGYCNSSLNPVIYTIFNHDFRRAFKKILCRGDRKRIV

[4] = Displacement of [3H]BFI from imidazoline I2 receptor in Sprague-Dawley rat brain membranes after 45 mins by scintillation counting; type: cell membranes, Membrane; procedure, shortened: as §1
[5] = organism: Rattus norvegicus; assay: Displacement of [3H]BFI from imidazoline I2 in Sprague-Dawley rat brain membranes at 1 X 10^6 after 45 mins by scintillation counting; type: cell membranes; conditions: Membrane
[6] = molecular target: T3, Alpha-2A adrenergic receptor (Homo sapiens) (UniProt P08913); assay: Agonist activity at human adrenoceptor alpha2A expressed in CHOK1 cells assessed as stimulation of agonist-induced [35S]GTPgammaS binding by scintillation counting assay relative to noradrenaline; type: functional, cell-based; conditions: CHO-K1
T3 sequence (whole entry): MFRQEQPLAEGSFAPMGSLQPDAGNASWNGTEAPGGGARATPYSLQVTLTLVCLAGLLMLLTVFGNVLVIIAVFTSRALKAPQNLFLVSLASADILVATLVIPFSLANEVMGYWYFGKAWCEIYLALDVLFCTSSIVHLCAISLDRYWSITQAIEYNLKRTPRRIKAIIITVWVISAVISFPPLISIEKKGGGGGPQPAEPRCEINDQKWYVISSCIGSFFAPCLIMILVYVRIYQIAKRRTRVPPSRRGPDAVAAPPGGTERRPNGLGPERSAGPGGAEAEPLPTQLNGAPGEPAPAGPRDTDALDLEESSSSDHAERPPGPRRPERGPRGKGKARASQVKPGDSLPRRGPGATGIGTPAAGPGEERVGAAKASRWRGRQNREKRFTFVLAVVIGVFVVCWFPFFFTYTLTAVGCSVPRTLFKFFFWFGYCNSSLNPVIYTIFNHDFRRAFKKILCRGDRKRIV
Procedure, shortened: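 Membranes from CHO-K1 cells stably expressing human α2A-adrenoceptor; 5 µg protein incubated with serial dilutions of agonist and 0.1 nM [35S]GTPγS in Tris buffer pH 7.4 with 1 µM GDP, MgCl2, NaCl, 30 min at RT. Filtered and counted by scintillation. EC50 and intrinsic activity relative to noradrenaline; means from 3 independent experiments.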

`Cc1cccc2nn(CC3=NCCN3)nc12.Cl.Cl` showed a Ki [1] of 1.54 µM, an IC50 [2] of 48.8 µM and a Ki [3] of 0.499 µM. The Ki [4] was 0.078 µM.

For `Cl.Fc1cccc2cnn(CC3=NCCN3)c12`, the Ki [1] was 0.107 µM, the IC50 [2] was 16.4 µM and the Ki [3] was 0.0126 µM. For the same compound, the Ki [4] was 0.156 µM.

For `Cl.c1ccc2c(c1)nnn2CC1=NCCN1`, the Ki [1] was 1.34 µM, the IC50 [2] was 56.8 µM and the Ki [3] was 5.11 µM. It also gave a Ki [4] of 0.81 µM.

In the case of `CCc1nc2ccccc2n1CC1=NCCN1.Cl.Cl`, the Ki [1] is reported as 5.5 µM, the IC50 [2] is reported as 44.2 µM and the Ki [3] is reported as 5 µM. The Ki [4] was 34.1 µM.

With `CCc1nc2cc(C)c(C)cc2n1CC1=NCCN1.Cl.Cl` the Ki [1] was 12.9 µM, the IC50 [2] was 93.3 µM and the Ki [3] was 7.41 µM. The Ki [4] was 0.081 µM.

`Cc1nn(CC2=NCCN2)c2ccccc12.Cl.Cl` showed a Ki [1] of 0.095 µM, an IC50 [2] of 21.3 µM and a Ki [3] of 0.435 µM. The Ki [4] was 0.359 µM.

For `Cl.Cl.c1ccc(Cc2nc3ccccc3n2CC2=NCCN2)cc1`, the Ki [1] was 30.9 µM, the IC50 [2] was 21 µM and the Ki [3] was 11.2 µM. The Activity [5] was “inactive”.

`Cc1ccc2c(cnn2CC2=NCCN2)c1.Cl.Cl` showed a Ki [1] of 0.363 µM, an IC50 [2] of 45.4 µM and a Ki [3] of 0.268 µM. The Ki [4] was 0.022 µM.

`Cl.Cl.c1ccc(-c2nc3ccccc3n2CC2=NCCN2)cc1` gave a Ki [1] of 1.11 µM, an IC50 [2] of 28.1 µM and a Ki [3] of 7.44 µM. The Activity [5] was “inactive”.

In the case of `NC[C@H](O)c1ccc(O)c(O)c1`, the Emax [6] is reported as 100%.

Compound `Cc1nc2ccccc2n1CC1=NCCN1.Cl.Cl` has a Ki [1] of 1.29 µM, an IC50 [2] of 9.39 µM and a Ki [3] of 1.02 µM. The Activity [5] was “inactive”.

With `Cc1cc2nnn(CC3=NCCN3)c2cc1C.Cl.Cl` the Ki [1] was 8.04 µM, the IC50 [2] was 16.8 µM and the Ki [3] was 1.56 µM. It also gave a Ki [4] of 26.3 µM.

`Cl.Clc1cccc2c1cnn2CC1=NCCN1` showed a Ki [1] of 0.187 µM, an IC50 [2] of 5.15 µM and a Ki [3] of 0.13 µM. The Ki [4] was 2.85 µM.

Work on `Cl.Cl.c1ccc2c(c1)ncn2CC1=NCCN1` yielded a Ki [1] of 0.929 µM, an IC50 [2] of 43.9 µM and a Ki [3] of 3.25 µM. For the same compound, the Ki [4] was 6.1 µM.

With `COc1cccc2c1cnn2CC1=NCCN1.Cl.Cl` the Ki [1] was 1.67 µM, the IC50 [2] was 32.9 µM and the Ki [3] was 0.305 µM. For the same compound, the Ki [4] was 0.382 µM.

With `Cc1cccc2c1ncn2CC1=NCCN1.Cl.Cl` the Ki [1] was 1.5 µM, the IC50 [2] was 77.7 µM and the Ki [3] was 0.273 µM. It also gave a Ki [4] of 24.4 µM.

`Cc1cc2ncn(CC3=NCCN3)c2cc1C.Cl.Cl` showed a Ki [1] of 1.5 µM, an IC50 [2] of 74 µM and a Ki [3] of 2.26 µM. The Ki [4] was 28 µM.

Work on `Cc1cccc2c1cnn2CC1=NCCN1.Cl` yielded a Ki [1] of 0.409 µM, an IC50 [2] of 12.9 µM and a Ki [3] of 0.197 µM. For the same compound, the Ki [4] was 0.116 µM.

For `Cc1cc2nn(CC3=NCCN3)nc2cc1C.Cl.Cl`, the Ki [1] was 6.07 µM, the IC50 [2] was 0.646 µM and the Ki [3] was 1.32 µM. For the same compound, the Ki [4] was 0.233 µM.
